Experimental data reported in ChEMBL document CHEMBL1687785, “ampG gene of Pseudomonas aeruginosa and its role in β-lactamase expression” (2010).
In brackets after ≈: the same amount, converted by molar mass.

Experiments:
Type in all cases: functional
Pseudomonas aeruginosa [1] = experiment: Antimicrobial activity against Pseudomonas aeruginosa PAO1 after 16 to 20 hrs by broth microdilution method
Method in brief: (§1)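 CLSI broth microdilution: 2-fold serial antibiotic dilutions in Mueller-Hinton broth, inoculated with about 10^4 cells per 100 μl from starter cultures grown to OD600 0.5. MIC is the lowest concentration preventing growth after 16-20 h at 37°C. Triplicate.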

Pseudomonas aeruginosa [2] = experiment: Antimicrobial activity against Pseudomonas aeruginosa isolate 7 obtained from cystic fibrosis patients after 16 to 20 hrs by broth microdilution method
Method in brief: (§2)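 CLSI broth microdilution in Mueller-Hinton broth, serial 2-fold antibiotic dilutions. Inoculum about 10^4 cells per well, taken from starter cultures grown to OD600 0.5. MIC was the lowest antibiotic concentration preventing growth after 16 to 20 h at 37°C. Each MIC was determined in triplicate.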

Pseudomonas aeruginosa [3] = experiment: Antimicrobial activity against Pseudomonas aeruginosa isolate 8 obtained from cystic fibrosis patients after 16 to 20 hrs by broth microdilution method in presence of 120 uM carbonyl cyanide m-chlorophenyl-hydrazone
Method in brief: (§3)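 CLSI broth microdilution in Mueller-Hinton broth with serial antibiotic dilutions. CCCP was added from a 10 mM DMSO stock to 120 μM final, then the bacterial culture was added as inoculum (about 10^4 cells from OD600 0.5 starter cultures). MIC was the lowest concentration preventing growth after 16 to 20 h at 37°C, run in triplicate.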

Pseudomonas aeruginosa [4] = experiment: Antimicrobial activity against ampD, ampDh2, ampDh3 and ampG deficient Pseudomonas aeruginosa PAO1 harboring pUCP24 conferring resistance to gentamycin after 16 to 20 hrs by broth microdilution method in presence of 120 uM carbonyl cyanide m-chlorophenyl-hydrazone; method in brief: as §3
Pseudomonas aeruginosa [5] = experiment: Antimicrobial activity against Pseudomonas aeruginosa isolate 3 obtained from cystic fibrosis patients after 16 to 20 hrs by broth microdilution method in presence of 120 uM carbonyl cyanide m-chlorophenyl-hydrazone; method in brief: as §3
Pseudomonas aeruginosa [6] = experiment: Antimicrobial activity against ampD, ampDh2, ampDh3 deficient Pseudomonas aeruginosa PAO1 after 16 to 20 hrs by broth microdilution method in presence of 120 uM carbonyl cyanide m-chlorophenyl-hydrazone; method in brief: as §3
Pseudomonas aeruginosa [7] = experiment: Antimicrobial activity against Pseudomonas aeruginosa isolate 14 obtained from cystic fibrosis patients after 16 to 20 hrs by broth microdilution method in presence of 120 uM carbonyl cyanide m-chlorophenyl-hydrazone
Method in brief: (§4)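 CLSI broth microdilution in Mueller-Hinton broth with CCCP added from a 10 mM DMSO stock to 120 μM final, alongside 2-fold serial antibiotic dilutions. Inoculum from starter cultures grown to OD600 0.5. MIC is the lowest concentration preventing growth after 16-20 h at 37°C. Triplicate.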

Pseudomonas aeruginosa [8] = experiment: Antimicrobial activity against ampGh1 deficient Pseudomonas aeruginosa PAO1 after 16 to 20 hrs by broth microdilution method in presence of 120 uM carbonyl cyanide m-chlorophenyl-hydrazone
Method in brief: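 Serial 2-fold dilutions of β-lactam in Mueller-Hinton broth with CCCP added from a 10 mM DMSO stock to 120 μM final; inoculum about 10^4 cells from cultures grown to OD600 0.5; MIC taken as lowest concentration preventing growth after 16 to 20 h at 37°C; triplicate.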

Pseudomonas aeruginosa [9] = experiment: Antimicrobial activity against ampD, […], ampDh2 deficient Pseudomonas aeruginosa PAO1 after 16 to 20 hrs by broth microdilution method; method in brief: as §2
Pseudomonas aeruginosa [10] = experiment: Antimicrobial activity against ampD, ampDh2, ampDh3 and ampGh1 deficient Pseudomonas aeruginosa PAO1 after 16 to 20 hrs by broth microdilution method in presence of 120 uM carbonyl cyanide m-chlorophenyl-hydrazone; method in brief: as §3
Pseudomonas aeruginosa [11] = experiment: Antimicrobial activity against ampD, ampDh2, ampDh3 and ampG deficient Pseudomonas aeruginosa PAO1 after 16 to 20 hrs by broth microdilution method; method in brief: as §2
Pseudomonas aeruginosa [12] = experiment: Antimicrobial activity against ampD, ampDh2, ampDh3 and ampGh1 deficient Pseudomonas aeruginosa PAO1 after 16 to 20 hrs by broth microdilution method; method in brief: as §2
Pseudomonas aeruginosa [13] = experiment: Antimicrobial activity against Pseudomonas aeruginosa isolate 16 obtained from cystic fibrosis patients after 16 to 20 hrs by broth microdilution method; method in brief: as §1
Pseudomonas aeruginosa [14] = experiment: Antimicrobial activity against ampGh1 deficient Pseudomonas aeruginosa PAK after 16 to 20 hrs by broth microdilution method; method in brief: as §2
Pseudomonas aeruginosa [15] = experiment: Antimicrobial activity against ampG deficient Pseudomonas aeruginosa PAK harboring pUCP24 conferring resistance to gentamycin after 16 to 20 hrs by broth microdilution method in presence of 120 uM carbonyl cyanide m-chlorophenyl-hydrazone; method in brief: as §3
Pseudomonas aeruginosa [16] = experiment: Antimicrobial activity against Pseudomonas aeruginosa isolate 15 obtained from cystic fibrosis patients after 16 to 20 hrs by broth microdilution method; method in brief: as §1
Pseudomonas aeruginosa [17] = experiment: Antimicrobial activity against ampD, ampDh2, ampDh3 and ampG deficient Pseudomonas aeruginosa PAO1 harboring pUCP24 conferring resistance to gentamycin after 16 to 20 hrs by broth microdilution method; method in brief: as §2
Pseudomonas aeruginosa [18] = experiment: Antimicrobial activity against Pseudomonas aeruginosa isolate 3 obtained from cystic fibrosis patients after 16 to 20 hrs by broth microdilution method; method in brief: as §2
Pseudomonas aeruginosa [19] = experiment: Antimicrobial activity against Pseudomonas aeruginosa isolate 10 obtained from cystic fibrosis patients after 16 to 20 hrs by broth microdilution method; method in brief: as §1
Pseudomonas aeruginosa [20] = experiment: Antimicrobial activity against Pseudomonas aeruginosa isolate 1 obtained from cystic fibrosis patients after 16 to 20 hrs by broth microdilution method; method in brief: as §1
Pseudomonas aeruginosa [21] = experiment: Antimicrobial activity against ampG, ampGh1 deficient Pseudomonas aeruginosa PAK after 16 to 20 hrs by broth microdilution method in presence of 120 uM carbonyl cyanide m-chlorophenyl-hydrazone; method in brief: as §3
Pseudomonas aeruginosa [22] = experiment: Antimicrobial activity against Pseudomonas aeruginosa isolate 2 obtained from cystic fibrosis patients after 16 to 20 hrs by broth microdilution method in presence of 120 uM carbonyl cyanide m-chlorophenyl-hydrazone; method in brief: as §3
Pseudomonas aeruginosa [23] = experiment: Antimicrobial activity against Pseudomonas aeruginosa PAK after 16 to 20 hrs by broth microdilution method; method in brief: as §1
Pseudomonas aeruginosa [24] = experiment: Antimicrobial activity against ampG deficient Pseudomonas aeruginosa PAO1 harboring pZY0901 conferring resistance to gentamycin after 16 to 20 hrs by broth microdilution method in presence of 120 uM carbonyl cyanide m-chlorophenyl-hydrazone; method in brief: as §3
Pseudomonas aeruginosa [25] = experiment: Antimicrobial activity against ampG deficient Pseudomonas aeruginosa PAO1 harboring pZY0908 conferring resistance to gentamycin after 16 to 20 hrs by broth microdilution method; method in brief: as §2
Pseudomonas aeruginosa [26] = experiment: Antimicrobial activity against Pseudomonas aeruginosa isolate 4 obtained from cystic fibrosis patients after 16 to 20 hrs by broth microdilution method in presence of 120 uM carbonyl cyanide m-chlorophenyl-hydrazone; method in brief: as §3
Pseudomonas aeruginosa [27] = experiment: Antimicrobial activity against Pseudomonas aeruginosa isolate 16 obtained from cystic fibrosis patients after 16 to 20 hrs by broth microdilution method in presence of 120 uM carbonyl cyanide m-chlorophenyl-hydrazone; method in brief: as §4
Pseudomonas aeruginosa [28] = experiment: Antimicrobial activity against Pseudomonas aeruginosa isolate 11 obtained from cystic fibrosis patients after 16 to 20 hrs by broth microdilution method; method in brief: as §1
Pseudomonas aeruginosa [29] = experiment: Antimicrobial activity against Pseudomonas aeruginosa isolate 5 obtained from cystic fibrosis patients after 16 to 20 hrs by broth microdilution method in presence of 120 uM carbonyl cyanide m-chlorophenyl-hydrazone; method in brief: as §3
Escherichia coli = experiment: Antimicrobial activity against gentamycin resistant Escherichia coli SNO301-1 harboring pEC1C carrying ampC, ampR from Enterobacter cloacae after 16 to 20 hrs by broth microdilution method
Method in brief: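 CLSI broth microdilution: serial 2-fold β-lactam dilutions in Mueller-Hinton broth, inoculum about 10^4 cells from starter cultures at OD600 0.5; MIC read as lowest concentration preventing growth after 16 to 20 h at 37°C; triplicate determinations.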

SMILES: CC1(C)S[C@@H]2[C@H](NC(=O)[C@H](N)c3ccccc3)C(=O)N2[C@H]1C(=O)O [AMPICILLIN]
- MIC (Pseudomonas aeruginosa [1]): 256 µg/mL (≈ 733 µM)
- MIC (Pseudomonas aeruginosa [2]): 256 µg/mL (≈ 733 µM)
- MIC (Pseudomonas aeruginosa [3]): 8 µg/mL
- MIC (Pseudomonas aeruginosa [4]): 16 µg/mL
- MIC (Pseudomonas aeruginosa [5]): 64 µg/mL
- MIC (Pseudomonas aeruginosa [6]): 64 µg/mL
- MIC (Pseudomonas aeruginosa [7]): 8 µg/mL
- MIC (Pseudomonas aeruginosa [8]): 256 µg/mL
- MIC (Pseudomonas aeruginosa [9]): 1020 µg/mL (≈ 2930 µM)
- MIC (Pseudomonas aeruginosa [10]): 64 µg/mL
- MIC (Pseudomonas aeruginosa [11]): 16 µg/mL (≈ 45.8 µM)
- MIC (Pseudomonas aeruginosa [12]): 1020 µg/mL (≈ 2930 µM)
- MIC (Pseudomonas aeruginosa [13]): 16 µg/mL (≈ 45.8 µM)
- MIC (Pseudomonas aeruginosa [14]): 512 µg/mL (≈ 1470 µM)
- MIC (Pseudomonas aeruginosa [15]): 32 µg/mL
- MIC (Pseudomonas aeruginosa [16]): > 1020 µg/mL
- MIC (Pseudomonas aeruginosa [17]): 16 µg/mL (≈ 45.8 µM)
- MIC (Pseudomonas aeruginosa [18]): 64 µg/mL (≈ 183 µM)
- MIC (Pseudomonas aeruginosa [19]): > 1020 µg/mL
- MIC (Pseudomonas aeruginosa [20]): 512 µg/mL (≈ 1470 µM)
- MIC (Pseudomonas aeruginosa [21]): 32 µg/mL
- MIC (Pseudomonas aeruginosa [22]): 256 µg/mL
- MIC (Pseudomonas aeruginosa [23]): 512 µg/mL (≈ 1470 µM)
- MIC (Pseudomonas aeruginosa [24]): 512 µg/mL
- MIC (Pseudomonas aeruginosa [25]): 32 µg/mL (≈ 91.6 µM)
- MIC (Pseudomonas aeruginosa [26]): 512 µg/mL
- MIC (Pseudomonas aeruginosa [27]): 8 µg/mL
- MIC (Pseudomonas aeruginosa [28]): 512 µg/mL (≈ 1470 µM)
- MIC (Pseudomonas aeruginosa [29]): 512 µg/mL
- MIC (Escherichia coli): 1020 µg/mL (≈ 2930 µM)
